# Legend:
# KYSE-510 [1] = assay: Potentiation of 0.75 uM cisplatin-induced toxicity in 0.5 uM cisplatin resistant human KYSE-510 cells at 1.5 uM pretreated for 48 hrs followed by 0.5 uM cisplatin treatment by MTT assay; type: functional
# Procedure, shortened: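 Cisplatin-resistant Kyse510 CisR (derived by weekly cycles of cisplatin over 24−30 weeks), grown in RPMI 1640 with 10% FCS at 37 °C, 5% CO₂. Test agent added 48 h before cisplatin, then 72 h further incubation. Viability by MTT (read at 544/690 nm) relative to untreated control wells. Combination index by Chou−Talalay method. Mean of three experiments.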
# CAL-27 [2] = assay: Potentiation of 2.5 uM cisplatin-induced toxicity in 1 uM cisplatin resistant human CAL27 cells at 0.5 uM pretreated for 48 hrs followed by 1 uM cisplatin treatment by MTT assay; type: functional
# CAL-27 [3] = assay: Potentiation of 2.5 uM cisplatin-induced toxicity in 1 uM cisplatin resistant human CAL27 cells at 0.25 uM pretreated for 48 hrs followed by 1 uM cisplatin treatment by MTT assay; type: functional
# CAL-27 [4] = assay: Potentiation of 1 uM cisplatin-induced toxicity in 1 uM cisplatin resistant human CAL27 cells at 1 uM pretreated for 48 hrs followed by 1 uM cisplatin treatment by MTT assay; type: functional
# A2780 [5] = assay: Potentiation of 1 uM cisplatin-induced toxicity in 5 uM cisplatin resistant human A2780 cells at 0.5 uM pretreated for 48 hrs followed by 5 uM cisplatin treatment by MTT assay; type: functional
# MDA-MB-231 [6] = assay: Potentiation of 5 uM cisplatin-induced toxicity in 1 uM cisplatin resistant human MDA-MB-231 cells at 1.5 uM pretreated for 48 hrs followed by 1 uM cisplatin treatment by MTT assay; type: functional
# KYSE-510 [7] = assay: Potentiation of cisplatin-induced toxicity in cisplatin resistant human KYSE-510 cells at 1 uM pretreated for 48 hrs followed by cisplatin treatment by MTT assay; type: functional
# Procedure, shortened: (§1)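 Resistant sublines pretreated 48 h with 1 μM HDAC inhibitor, then cisplatin over a concentration range for 72 h; MTT viability read at 544/690 nm. Cisplatin IC50 from four-parameter logistic fit of pooled data (≥3 experiments, triplicate); shift factor = IC50 of cisplatin alone divided by IC50 of the combination.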
# CAL-27 [8] = assay: Potentiation of cisplatin-induced toxicity in cisplatin resistant human CAL27 cells at 1 uM pretreated for 48 hrs followed by cisplatin treatment by MTT assay; type: functional; procedure, shortened: as §1
# Histone deacetylase 5 = Histone deacetylase 5 (Homo sapiens, UniProt Q9UQL6); assay: Inhibition of human HDAC5 by fluorescence assay
# Sequence of Histone deacetylase 5 (Q9UQL6 whole entry): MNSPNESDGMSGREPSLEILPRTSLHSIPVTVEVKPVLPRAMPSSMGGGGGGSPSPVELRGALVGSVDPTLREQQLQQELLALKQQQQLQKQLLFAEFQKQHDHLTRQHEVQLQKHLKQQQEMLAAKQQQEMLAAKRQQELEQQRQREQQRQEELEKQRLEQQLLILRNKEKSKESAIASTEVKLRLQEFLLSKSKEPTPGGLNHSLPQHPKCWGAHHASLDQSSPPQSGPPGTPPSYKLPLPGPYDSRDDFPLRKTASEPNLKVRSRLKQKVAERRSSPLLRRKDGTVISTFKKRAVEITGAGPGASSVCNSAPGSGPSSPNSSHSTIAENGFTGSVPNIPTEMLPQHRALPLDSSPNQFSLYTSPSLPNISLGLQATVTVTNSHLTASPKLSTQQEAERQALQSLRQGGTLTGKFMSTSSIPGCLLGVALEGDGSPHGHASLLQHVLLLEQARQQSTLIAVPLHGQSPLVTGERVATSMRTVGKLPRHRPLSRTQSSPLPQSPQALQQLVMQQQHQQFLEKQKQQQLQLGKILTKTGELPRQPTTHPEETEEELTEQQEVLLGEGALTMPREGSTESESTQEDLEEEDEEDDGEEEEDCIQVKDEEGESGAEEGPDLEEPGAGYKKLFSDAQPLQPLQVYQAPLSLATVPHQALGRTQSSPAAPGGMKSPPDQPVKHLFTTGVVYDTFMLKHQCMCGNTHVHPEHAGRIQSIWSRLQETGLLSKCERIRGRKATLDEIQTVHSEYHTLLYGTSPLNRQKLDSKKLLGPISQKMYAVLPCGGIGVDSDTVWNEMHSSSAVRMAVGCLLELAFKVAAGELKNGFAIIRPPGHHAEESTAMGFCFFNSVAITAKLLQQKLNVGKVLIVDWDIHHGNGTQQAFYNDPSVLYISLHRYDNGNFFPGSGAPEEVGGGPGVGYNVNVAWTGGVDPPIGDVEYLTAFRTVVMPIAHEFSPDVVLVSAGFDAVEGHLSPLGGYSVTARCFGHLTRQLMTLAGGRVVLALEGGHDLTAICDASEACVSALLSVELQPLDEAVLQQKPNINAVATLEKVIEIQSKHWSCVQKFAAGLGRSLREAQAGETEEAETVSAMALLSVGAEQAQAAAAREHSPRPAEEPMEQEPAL
# Histone deacetylase 1 = Histone deacetylase 1 (Homo sapiens, UniProt Q13547); assay: Inhibition of human HDAC1 by fluorescence assay
# Sequence of Histone deacetylase 1 (Q13547 whole entry): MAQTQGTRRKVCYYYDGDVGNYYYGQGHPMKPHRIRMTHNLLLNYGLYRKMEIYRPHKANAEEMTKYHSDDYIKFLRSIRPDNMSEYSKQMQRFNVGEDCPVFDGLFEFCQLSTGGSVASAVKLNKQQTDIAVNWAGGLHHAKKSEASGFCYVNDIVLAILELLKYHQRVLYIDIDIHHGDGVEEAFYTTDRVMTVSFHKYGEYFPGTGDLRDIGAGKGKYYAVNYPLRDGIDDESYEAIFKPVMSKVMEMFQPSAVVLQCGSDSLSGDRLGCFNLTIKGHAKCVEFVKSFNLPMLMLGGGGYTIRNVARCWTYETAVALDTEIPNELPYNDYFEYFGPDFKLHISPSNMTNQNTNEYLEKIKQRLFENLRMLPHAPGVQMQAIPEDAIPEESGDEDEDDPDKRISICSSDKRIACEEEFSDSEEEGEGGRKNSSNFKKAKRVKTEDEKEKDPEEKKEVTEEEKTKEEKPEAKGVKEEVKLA
# Histone deacetylase [9] = assay: Inhibition of HDAC in cisplatin sensitive human KYSE-510 cells after 18 hrs by fluorescence assay; type: cell-based
# Histone deacetylase [10] = assay: Inhibition of HDAC in cisplatin resistant human CAL27 cells after 18 hrs by fluorescence assay; type: cell-based; details: cal-27
# Histone deacetylase [11] = assay: Inhibition of HDAC in cisplatin resistant human MDA-MB-231 cells after 18 hrs by fluorescence assay; type: cell-based
# Histone deacetylase [12] = assay: Inhibition of HDAC in cisplatin sensitive human MDA-MB-231 cells after 18 hrs by fluorescence assay; type: cell-based
# KYSE-510 [13] = assay: Cytotoxicity against cisplatin sensitive human KYSE-510 cells after 72 hrs by MTT assay; type: functional, cell-based; details: KYSE-510, 72 h
# KYSE-510 [14] = assay: Cytotoxicity against cisplatin resistant human KYSE-510 cells after 72 hrs by MTT assay; type: functional, cell-based; details: KYSE-510, 72 h
# Histone deacetylase [15] = assay: Inhibition of HDAC in cisplatin resistant human A2780 cells after 18 hrs by fluorescence assay; type: cell-based
# A2780 [16] = assay: Potentiation of 20 uM cisplatin-induced toxicity in 5 uM cisplatin resistant human A2780 cells at 1.5 uM pretreated for 48 hrs followed by 5 uM cisplatin treatment by MTT assay; type: functional
# A2780 [17] = assay: Potentiation of 20 uM cisplatin-induced toxicity in 5 uM cisplatin resistant human A2780 cells at 1 uM pretreated for 48 hrs followed by 5 uM cisplatin treatment by MTT assay; type: functional
# KYSE-510 [18] = assay: Potentiation of 8 uM cisplatin-induced toxicity in 0.5 uM cisplatin resistant human KYSE-510 cells at 1 uM pretreated for 48 hrs followed by 0.5 uM cisplatin treatment by MTT assay; type: functional
# CAL-27 [19] = assay: Potentiation of 45 uM cisplatin-induced toxicity in 1 uM cisplatin resistant human CAL27 cells at 1.5 uM pretreated for 48 hrs followed by 1 uM cisplatin treatment by MTT assay; type: functional
# Histone deacetylase [20] = assay: Inhibition of HDAC in human A2780 cells after 18 hrs by fluorescence assay; type: cell-based
# KYSE-510 [21] = assay: Potentiation of 3.16 uM cisplatin-induced toxicity in 0.5 uM cisplatin resistant human KYSE-510 cells at 1.5 uM pretreated for 48 hrs followed by 0.5 uM cisplatin treatment by MTT assay; type: functional
# KYSE-510 [22] = assay: Potentiation of 3.16 uM cisplatin-induced toxicity in 0.5 uM cisplatin resistant human KYSE-510 cells at 1 uM pretreated for 48 hrs followed by 0.5 uM cisplatin treatment by MTT assay; type: functional
# MDA-MB-231 [23] = assay: Potentiation of 40 uM cisplatin-induced toxicity in 1 uM cisplatin resistant human MDA-MB-231 cells at 0.25 uM pretreated for 48 hrs followed by 1 uM cisplatin treatment by MTT assay; type: functional
# A2780 [24] = assay: Potentiation of 8 uM cisplatin-induced toxicity in 5 uM cisplatin resistant human A2780 cells at 0.25 uM pretreated for 48 hrs followed by 5 uM cisplatin treatment by MTT assay; type: functional
# KYSE-510 [25] = assay: Potentiation of 1 uM cisplatin-induced toxicity in 0.5 uM cisplatin resistant human KYSE-510 cells at 1.5 uM pretreated for 48 hrs followed by 0.5 uM cisplatin treatment by MTT assay; type: functional
# KYSE-510 [26] = assay: Potentiation of 1 uM cisplatin-induced toxicity in 0.5 uM cisplatin resistant human KYSE-510 cells at 1 uM pretreated for 48 hrs followed by 0.5 uM cisplatin treatment by MTT assay; type: functional
# KYSE-510 [27] = assay: Potentiation of 1 uM cisplatin-induced toxicity in 0.5 uM cisplatin resistant human KYSE-510 cells at 0.5 uM pretreated for 48 hrs followed by 0.5 uM cisplatin treatment by MTT assay; type: functional
# CAL-27 [28] = assay: Potentiation of 5 uM cisplatin-induced toxicity in 1 uM cisplatin resistant human CAL27 cells at 0.25 uM pretreated for 48 hrs followed by 1 uM cisplatin treatment by MTT assay; type: functional
# MDA-MB-231 [29] = assay: Potentiation of 25 uM cisplatin-induced toxicity in 1 uM cisplatin resistant human MDA-MB-231 cells at 1 uM pretreated for 48 hrs followed by 1 uM cisplatin treatment by MTT assay; type: functional
structure (smiles),measurement,setting,value
Cc1cc(C)cc(C(=O)NOCCCCCC(=O)NO)c1,Activity,KYSE-510 [1],Dose-dependent effect
same,fractional inhibitory concentration index (FICI),KYSE-510 [1],0.05
same,Activity,CAL-27 [2],Dose-dependent effect
same,Activity,CAL-27 [3],Dose-dependent effect
same,Activity,CAL-27 [4],Dose-dependent effect
same,Activity,A2780 [5],Dose-dependent effect
same,fractional inhibitory concentration index (FICI),A2780 [5],0.85
same,Activity,MDA-MB-231 [6],Dose-dependent effect
same,fractional inhibitory concentration index (FICI),MDA-MB-231 [6],<0.2
same,Activity,KYSE-510 [7],Dose-dependent effect
same,fold change (FC),KYSE-510 [7],18.8
same,Activity,CAL-27 [8],Dose-dependent effect
same,fold change (FC),CAL-27 [8],21.6
same,IC50,Histone deacetylase 5,4.22 nM
same,IC50,Histone deacetylase 1,320 nM
same,IC50,Histone deacetylase [9],1000 nM
same,IC50,Histone deacetylase [10],360 nM
same,IC50,Histone deacetylase [11],410 nM
same,IC50,Histone deacetylase [12],460 nM
same,IC50,KYSE-510 [13],2960 nM
same,IC50,KYSE-510 [14],2480 nM
same,IC50,Histone deacetylase [15],320 nM
same,Activity,A2780 [16],Dose-dependent effect
same,fractional inhibitory concentration index (FICI),A2780 [16],0.64
same,Activity,A2780 [17],Dose-dependent effect
same,fractional inhibitory concentration index (FICI),A2780 [17],0.49
same,Activity,KYSE-510 [18],Dose-dependent effect
same,fractional inhibitory concentration index (FICI),KYSE-510 [18],0.18
same,Activity,CAL-27 [19],Dose-dependent effect
same,fractional inhibitory concentration index (FICI),CAL-27 [19],0.23
same,IC50,Histone deacetylase [20],650 nM
same,Activity,KYSE-510 [21],Dose-dependent effect
same,fractional inhibitory concentration index (FICI),KYSE-510 [21],0.12
same,Activity,KYSE-510 [22],Dose-dependent effect
same,fractional inhibitory concentration index (FICI),KYSE-510 [22],0.09
same,Activity,MDA-MB-231 [23],Dose-dependent effect
same,Activity,A2780 [24],Dose-dependent effect
same,fractional inhibitory concentration index (FICI),A2780 [24],0.78
same,Activity,KYSE-510 [25],Dose-dependent effect
same,fractional inhibitory concentration index (FICI),KYSE-510 [25],0.05
same,Activity,KYSE-510 [26],Dose-dependent effect
same,fractional inhibitory concentration index (FICI),KYSE-510 [26],0.05
same,Activity,KYSE-510 [27],Dose-dependent effect
same,fractional inhibitory concentration index (FICI),KYSE-510 [27],0.08
same,Activity,CAL-27 [28],Dose-dependent effect
same,Activity,MDA-MB-231 [29],Dose-dependent effect
same,fractional inhibitory concentration index (FICI),MDA-MB-231 [29],0.72

# — ChEMBL document CHEMBL2311425, “Histone deacetylase (HDAC) inhibitors with a novel connecting unit linker region reveal a selectivity profile for HDAC4 and HDAC5 with improved activity against chemoresistant cancer cells” (J Med Chem, 2013)
